The source made the active and inactive calls.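 How the source made its calls, unless noted: active means viability loss from added drug above about 55%, and viability with drug at most 40%, in both replicates (limit read from the data, passing the limit was not always enough); inconclusive means both conditions met in only one replicate; inactive means neither replicate meets both conditions.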
Tests used:
[1] = Her2 expression decrease, cell viability multiplex – SKBR3 breast tumor cells, AlphaScreen, ATP viability, primary screen (AID 461;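 active means Her2 level under about 52% in both replicate screens, with viability over 70% of control, limit read from the data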;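 on Her2 level: lower value means less Her2 protein in the cells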;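 on viability: percent of carrier control wells set as 100% viability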); conditions: SKBR3 Her2 protein level, 18-24 h, measured here: SKBR3 viability, ATP luminescence, at 10 µM
[2] = target: Receptor tyrosine-protein kinase erbB-2 (Homo sapiens) (UniProt P04626); experiment: as above; conditions: 18-24 h, at 10 µM, stronger effect = lower value
Sequence of Receptor tyrosine-protein kinase erbB-2 (Homo sapiens) (P04626 whole entry, looked up): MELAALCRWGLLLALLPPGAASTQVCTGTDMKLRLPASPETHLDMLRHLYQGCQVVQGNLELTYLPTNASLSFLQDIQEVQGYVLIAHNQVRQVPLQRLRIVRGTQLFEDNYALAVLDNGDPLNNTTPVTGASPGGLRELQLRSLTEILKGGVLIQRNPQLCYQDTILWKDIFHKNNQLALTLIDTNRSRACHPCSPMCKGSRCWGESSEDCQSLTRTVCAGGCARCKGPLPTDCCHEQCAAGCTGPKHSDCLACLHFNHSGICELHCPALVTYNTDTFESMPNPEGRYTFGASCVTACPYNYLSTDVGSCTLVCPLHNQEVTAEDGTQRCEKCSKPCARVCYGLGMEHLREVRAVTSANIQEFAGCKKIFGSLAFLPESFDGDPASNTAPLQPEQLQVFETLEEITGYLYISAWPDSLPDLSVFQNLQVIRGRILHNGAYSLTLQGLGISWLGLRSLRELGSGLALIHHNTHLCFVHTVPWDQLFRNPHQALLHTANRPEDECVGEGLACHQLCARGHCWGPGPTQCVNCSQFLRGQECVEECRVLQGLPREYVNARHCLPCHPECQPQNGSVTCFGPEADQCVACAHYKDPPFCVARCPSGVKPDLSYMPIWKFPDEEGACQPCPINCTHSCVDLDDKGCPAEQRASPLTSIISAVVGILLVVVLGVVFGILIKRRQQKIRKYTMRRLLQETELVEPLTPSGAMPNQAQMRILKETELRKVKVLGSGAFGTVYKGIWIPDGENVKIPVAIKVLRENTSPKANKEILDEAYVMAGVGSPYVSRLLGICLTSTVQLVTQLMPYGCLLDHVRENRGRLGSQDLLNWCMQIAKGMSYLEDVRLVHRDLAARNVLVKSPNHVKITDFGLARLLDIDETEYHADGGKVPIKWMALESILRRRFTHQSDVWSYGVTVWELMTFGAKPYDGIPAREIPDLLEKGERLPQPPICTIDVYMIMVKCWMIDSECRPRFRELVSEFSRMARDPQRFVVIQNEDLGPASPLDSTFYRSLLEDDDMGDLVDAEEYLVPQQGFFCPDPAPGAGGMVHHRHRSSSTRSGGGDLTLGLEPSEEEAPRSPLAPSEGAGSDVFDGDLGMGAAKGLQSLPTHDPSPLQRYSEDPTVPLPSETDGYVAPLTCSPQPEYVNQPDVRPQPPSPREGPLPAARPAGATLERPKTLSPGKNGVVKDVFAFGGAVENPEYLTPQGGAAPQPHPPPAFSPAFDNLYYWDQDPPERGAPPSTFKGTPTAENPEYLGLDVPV

[3] = reduced viability of SK-BR-3 breast cancer cells – cell-based, 24 h, human, pilot screen (AID 572;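 active means viability at or below 10% of carrier control in both of two separate runs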;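 further: compound exposure lasted between 18 and 24 h rather than exactly 24 h; 100% = carrier-treated control wells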); conditions: SK-BR-3 viability, CellTiter-Glo luminescence, at 10 µM, stronger effect = lower value
[4] = HUVEC growth inhibition – cell-based, human, primary screen (AID 575;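 active means viability at or below 30% in both replicate assays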;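 further: 100% = median of untreated cell wells with 0.1% DMSO on each plate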); conditions: HUVEC proliferation, CellTiter-Glo luminescence, 72 h; at 10 µM; stronger effect = lower value
In short: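 Assay system: Primary human umbilical vein endothelial cells | Quantity: 1250 cells per well | Medium: Supplemented EBM, 2% fetal bovine serum | Detection: CellTiter-Glo luminescence measuring cellular ATP | Read-out: % viability vs DMSO wells | Plate: Collagen-coated 384-well format | Times: 72 h exposure, 37 °C, 5% CO2, 30 min RT equilibration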

[5] = H69AR cell proliferation blockers – human, duplicate replicates, primary screen (AID 580;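 active means viability at or under a set limit in both replicates, limit being median viability minus 3 SD, cut at about 48% in these data, passing the limit was not always enough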;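 further: 100% = mean luminescence of untreated wells and 0% = no signal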); conditions: H69AR lung tumor cells viability, ATP luminescence, 72 h; at 10 µM; stronger effect = lower value
[6] = MRP1 drug-resistance reversers in H69AR cells – cell-based, doxorubicin co-treatment, pilot screen (AID 601); conditions: CellTiter-Glo, 72 h, at 10 µM; for differential viability (reversal): stronger effect = higher value
[7] = yeast transport mutant growth inhibition pilot in 384-well plates, post-Golgi transport modulator project (AID 636; in the data active means inhibition above about 31%); conditions: absorbance 615 nm, about 18 h, stronger effect = higher value
[8] = growth suppression of yeast trafficking mutant, preliminary HTS, modulators of trafficking downstream of Golgi apparatus project, 1536-format plate, OD 615 nm (AID 637; in the data active means inhibition above about 30%); conditions: yeast transport mutant growth, absorbance 615 nm, 18 h; stronger effect = higher value
[9] = H69AR cells + 2 uM doxorubicin, measured here: viability with 2 uM doxorubicin, stronger effect = lower value
[10] = H69AR cells, compound alone cytotoxicity

SMILES | viability [1] [%] | Her2 level [2] | viability [3] | viability [4] | viability [5] | differential viability (reversal) ([6]; H69AR cells + 2 uM doxorubicin) | viability [6, 9] [%] | viability [6, 10] [%] | inhibition [7] | inhibition [8]
COc1ccc(S(=O)(=O)NCc2ccc(C(=O)O)cc2)cc1 | 102 | 99% (inactive) | 102% (inactive) | 107% (inactive) | 95.8% (inactive) | -10.6% (inactive) | 106 | 95.8 | -3.77% (inactive) | -3.33% (inactive)
O=C(NCCSCc1ccco1)Nc1cccc(Cl)c1 | 83.5 | 95% (inactive) | 83.5% (inactive) | 63.6% (inactive) | 86.3% (inactive) | 2.05% (inactive) | 84.2 | 86.3 | -5.33% (inactive) | -3.97% (inactive)
COc1ccccc1NC(=O)CC(NCc1ccccc1)C(=O)O (stereo not given) | 108 | 80% (inactive) | 108% (inactive) | 110% (inactive) | 89.1% (inactive) | -2.06% (inactive) | 91.2 | 89.1 | -7.43% (inactive) | -3% (inactive)
O=C(NC1CCCCC1)C(c1ccco1)N(Cc1cccnc1)C(=O)C1COc2ccccc2O1 (stereo not given) | 100 | 84.5% (inactive) | 100% (inactive) | 91.4% (inactive) | 81.1% (inactive) | -7.03% (inactive) | 88.1 | 81.1 | -2.24% (inactive) | 2.13% (inactive)
CCOC(=O)c1c(N)nn(C(=O)C(C)C)c1-c1ccccc1 | 97 | 119% (inactive) | 97% (inactive) | 82.5% (inactive) | 109% (inactive) | 15% (inactive) | 94 | 109 | -5.95% (inactive) | -9.34% (inactive)
Cn1c(CN2CCOCC2)nnc1SCC(=O)NCCc1ccccc1 | 104 | 83% (inactive) | 104% (inactive) | 73.6% (inactive) | 91.8% (inactive) | 11.4% (inactive) | 80.4 | 91.8 | -2.08% (inactive) | -2.86% (inactive)
COc1ccc(C2C=C(c3ccccc3)Nc3ncnn32)cc1 (stereo not given) | 92.5 | 94.5% (inactive) | 92.5% (inactive) | 110% (inactive) | 101% (inactive) | 1.29% (inactive) | 100 | 101 | -3.65% (inactive) | 3.65% (inactive)
N/C(Cn1nnc(-c2ccccc2)n1)=N\O | 97 | 87.5% (inactive) | 97% (inactive) | 112% (inactive) | 107% (inactive) | 11% (inactive) | 96.3 | 107 | -2.5% (inactive) | -5.08% (inactive)
CCOC(=O)c1ccc(NC(=O)CSc2nnc(COc3ccccc3)n2C)cc1 | 110 | 113% (inactive) | 110% (inactive) | 85.3% (inactive) | 107% (inactive) | 8.77% (inactive) | 98.1 | 107 | -1.3% (inactive) | -9.67% (inactive)
CC(=O)c1ccc2c3c(cccc13)C(=O)N(c1c(C)nn(C)c1C)C2=O | 99 | 108% (inactive) | 99% (inactive) | 112% (inactive) | 104% (inactive) | 0.09% (inactive) | 104 | 104 | 1.07% (inactive) | 1.31% (inactive)
C1=Nc2c(NCc3ccccc3)ncnc2Oc2ccccc21 | 83 | 84.5% (inactive) | 83% (inactive) | 80.6% (inactive) | 91.7% (inactive) | 7.99% (inactive) | 83.7 | 91.7 | 2.13% (inactive) | 0.16% (inactive)
COc1ccc(CCNC(=O)CSc2nnc(CNc3ccc(Cl)cc3)o2)cc1OC | 112 | 89% (inactive) | 112% (inactive) | 60.5% (inactive) | 84.3% (inactive) | -6.59% (inactive) | 90.9 | 84.3 | -0.65% (inactive) | -4.29% (inactive)
O=C(CCn1c(=O)oc2ccccc21)NCCN1CCc2ccccc2C1 | 77 | 79% (inactive) | 77% (inactive) | 95.2% (inactive) | 94.4% (inactive) | 16% (inactive) | 78.4 | 94.4 | -2.24% (inactive) | 3.02% (inactive)
CC(C)(C)c1ccc(-c2nnc(SCCC#N)n2C2CCCC2)cc1 | 73.5 | 98.5% (inactive) | 73.5% (inactive) | 65.7% (inactive) | 78.8% (inactive) | 18.4% (inactive) | 60.5 | 78.8 | -4.32% (inactive) | -4.1% (inactive)
COc1ccc(OC)c(C(=O)CSc2nc3ncccc3[nH]2)c1 | 94 | 108% (inactive) | 94% (inactive) | 96.6% (inactive) | 88.9% (inactive) | 7.8% (inactive) | 81.1 | 88.9 | -1.17% (inactive) | 12.5% (inactive)
Cn1c(=O)cc(OCC(=O)NCCCN2CCN(Cc3ccccc3)CC2)c2ccccc21 | 90.5 | 104% (inactive) | 90.5% (inactive) | 81.3% (inactive) | 103% (inactive) | 17.9% (inactive) | 84.8 | 103 | -0.93% (inactive) | -7.87% (inactive)
COCCn1c(CN(Cc2ccccc2)Cc2ccccc2)nc2c1c(=O)n(C)c(=O)n2C | 81 | 96% (inactive) | 81% (inactive) | 81.2% (inactive) | 81.2% (inactive) | -11.8% (inactive) | 93 | 81.2 | -1.87% (inactive) | 1.5% (inactive)
O=C(CN1C(=O)COCC1=O)N1CCOCC1 | 91 | 86.5% (inactive) | 91% (inactive) | 104% (inactive) | 96.9% (inactive) | -0.64% (inactive) | 97.5 | 96.9 | 0.26% (inactive) | 0% (inactive)
CC(C)COc1ccc(-c2nnn(CC(=O)N3CCCC3)n2)cc1 | 86 | 85% (inactive) | 86% (inactive) | 108% (inactive) | 104% (inactive) | 14.9% (inactive) | 88.9 | 104 | -8.67% (inactive) | 16.9% (inactive)
CCOc1ccc(OCC)c2sc(C)nc12 | 107 | 94% (inactive) | 107% (inactive) | 102% (inactive) | 99.5% (inactive) | 12.4% (inactive) | 87.1 | 99.5 | 0.79% (inactive) | 1.48% (inactive)
CCCCCCNS(=O)(=O)c1ccc(Cl)s1 | 85 | 86.5% (inactive) | 85% (inactive) | 81.9% (inactive) | 89.1% (inactive) | 1.29% (inactive) | 87.8 | 89.1 | -4.4% (inactive) | 22.9% (inactive)
Clc1ccccc1OCCCCn1ccnc1 | 95 | 114% (inactive) | 95% (inactive) | 95.9% (inactive) | 83.7% (inactive) | 11.4% (inactive) | 72.3 | 83.7 | 2.34% (inactive) | -4.33% (inactive)
COc1ccccc1C(=O)N1CCN(CCc2ccccc2)CC1 | 102 | 124% (inactive) | 102% (inactive) | 88.2% (inactive) | 103% (inactive) | 3.95% (inactive) | 99.2 | 103 | 0% (inactive) | -4.17% (inactive)
O=C(NCc1ccccc1)N[C@@H](Cc1ccccc1)C(=O)O | 96 | 95% (inactive) | 96% (inactive) | 106% (inactive) | 92.6% (inactive) | 3.32% (inactive) | 89.2 | 92.6 | -2.86% (inactive) | 3.5% (inactive)
CC1(C)CC(=O)c2cnc(NC(=O)CSc3nc4ccccc4o3)nc2C1 | 96 | 98.5% (inactive) | 96% (inactive) | 81.4% (inactive) | 105% (inactive) | 9.52% (inactive) | 95.7 | 105 | -4.46% (inactive) | 0.83% (inactive)
COC(=O)C1C(=O)C2=C(CC1C)NC(=O)CC2c1ccccc1 (stereo not given) | 102 | 97% (inactive) | 102% (inactive) | 91.7% (inactive) | 103% (inactive) | 15.2% (inactive) | 87.9 | 103 | -3.55% (inactive) | 5.33% (inactive)
NC(=O)c1oc2ccc(Cl)cc2c1NC(=O)CN1CCOCC1 | 93.5 | 81% (inactive) | 93.5% (inactive) | 85.3% (inactive) | 98.5% (inactive) | 10.1% (inactive) | 88.4 | 98.5 | -5.26% (inactive) | -2.36% (inactive)

Source: PubChem BioAssay
